Screening results deposited in PubChem BioAssay by several laboratories.
The list is not random: actives were taken first. Their share in the collection is about 3.3%.
ABCB6 inh 2 – blocks the human ABCB6 transporter | fluorescence ratio to DMSO, % at 10 µM | 360,000 tested, 0.19% active | K562-ABCB6 porphyrin accumulation, flow cytometry, 1 h; hits give low values | AID 602162;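 active means fluorescence ratio to DMSO below 75%, the collection mean minus 3 SD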;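 further: signal is porphyrin accumulated inside mitochondria; lower ratio means ABCB6 inhibition with less porphyrin fluorescence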
NRP1-CendR mod – alters CendR peptide binding to human NRP-1. O14786. FAM-RPARPAR peptide binding to NRP-1, fluorescence polarization. inhibition, % at 25 µM. 360,000 tested, 0.85% active. AID 602438;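 active means inhibition or corrected inhibition above about 18%, plus a signal ratio from 0.5 to 1.5, limit read from the data, passing the limit was not always enough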
Granule exo inh – lytic granule exocytosis inhibition; TALL-104 LAMP-1 surface exposure, flow cytometry; cells stimulated with thapsigargin and PMA; inhibition, % at 10 µM; 360,000 tested, 0.66% active; AID 651702;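 active means inhibition above about 55%, limit read from the data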
ATG4B inh – blocks human ATG4B protease cleavage of LC3 substrate; ATG4B cleavage of LC3-PLA2, NBD-HPC fluorescence, 1 h; inhibition, % at 8.33 µM; 340,000 tested, 0.51% active; AID 504462; in the data active means inhibition above about 40%
Target sequence (Q9Y4P1 whole entry, looked up): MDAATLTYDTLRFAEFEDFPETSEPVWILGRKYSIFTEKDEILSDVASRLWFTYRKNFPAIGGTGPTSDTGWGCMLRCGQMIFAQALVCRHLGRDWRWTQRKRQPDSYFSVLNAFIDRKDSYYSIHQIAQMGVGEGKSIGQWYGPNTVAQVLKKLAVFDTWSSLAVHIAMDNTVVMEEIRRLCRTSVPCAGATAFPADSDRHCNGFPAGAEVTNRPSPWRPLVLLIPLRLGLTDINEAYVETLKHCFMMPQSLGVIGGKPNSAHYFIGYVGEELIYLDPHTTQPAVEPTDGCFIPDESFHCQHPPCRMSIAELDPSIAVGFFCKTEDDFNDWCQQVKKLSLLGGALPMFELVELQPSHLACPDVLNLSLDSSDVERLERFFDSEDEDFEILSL
Myeloid diff 2 – compounds promoting myeloid differentiation. ER-HoxA9 myeloid progenitors, lysozyme-GFP differentiation, flow cytometry. calls only at 10 µM. 360,000 tested, 1% active. AID 624256;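 active means normalized GFP-positive differentiation at or above the plate's own cutoff, the solvent-only control mean plus 3 SD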;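 further: cells exposed to compound for four days before flow analysis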
Arrestin-AP2 inh – human beta-arrestin and AP2 interaction inhibition. FITC-arrestin peptide / GST-AP2 beads, flow cytometry; AP2 beta2 appendage carries R879A mutation. inhibition, % at 10 µM. 340,000 tested, 0.31% active. AID 504490;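 active means inhibition above a set limit, near 3 SD of compounds lacking own fluorescence, cut at about 54% in these data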
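Material – AP2 appendage R879A on GSH beads · Buffer or medium – PBS with 0.05% Tween 20 and 0.1% BSA · Probe or stimulus – fluorescein-tagged arrestin peptide at 50 nM final · Incubation – compound with beads 12 min RT, then probe 1 h RT · Detection – high-throughput flow cytometry of beads, ex 488, em 535 nm · Evaluation – percent response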
Myeloid diff – promotes myeloid progenitor differentiation; calls only; AID 651706; 2,300 tested, 2% active; shares compounds with Myeloid diff 2; ER-HoxA9 myeloid progenitors, GFP/Mac1 double-positive flow;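 active means share of green or green-and-red cells above 9 and 9% in run 1 or 4 and 3% in run 2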
GFP autofluor – counter-screen for myeloid differentiation promoters: compound fluorescence | ER-HoxA9 myeloid progenitors, no estrogen, GFP autofluorescence flow cytometry; vehicle wells 0%, positive control 100% | shares compounds with Myeloid diff 2 | 2,300 tested, 7.4% active | fluorescence response, % (concentration not given with the values);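 active means over 5% cells positive for green fluorescent reporter, or over 2% positive for both it and APC stain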
Calls only; 0 = inactive; ? = inconclusive; - = no result shown; + = active, no number.

SMILES	ABCB6 inh 2	NRP1-CendR mod	Granule exo inh	ATG4B inh	Myeloid diff 2	Arrestin-AP2 inh	Myeloid diff	GFP autofluor
CCNC(=O)N(C)C[C@H]1N[C@@](C)(C(=O)OC)[C@H]2C(=O)N(Cc3ccccc3)C(=O)[C@@H]12	0	0	0	0	0	0	-	-
O=C1c2ccccc2C(=O)c2c1ccc(C(=O)N1CCCCC1)c2NCCO	0	0	0	0	0	0	-	-
CC(Oc1ccc2c(-c3ccccc3)cc(=O)oc2c1)C(=O)N1CCC[C@@H]1C(N)=O (some centres undefined)	0	0	0	0	0	0	-	-
COc1cc(OC)c(OC)cc1/C=N/NC(=O)c1ccc(CSc2nc(C)cc(C)n2)cc1	0	0	0	0	+	0	0	0
S=C(Nc1ccccn1)Nc1ccccc1Cl	0	0	0	0	0	0	-	-
CCn1nc(C)cc1C(=O)NC1CCCc2c1cnn2-c1cc(F)cc(F)c1 (centres undefined)	0	0	0	0	0	0	-	-
COc1ccc(-c2csc(C(C#N)=C(O)CSc3nccn3C)n2)cc1OC	0	0	0	0	?	0	-	-
COC(=O)c1cc(NS(=O)(=O)c2ccc(C)c3ccccc23)ccc1N1CCOCC1	0	0	0	0	0	0	0	0
O=c1c([N+](=O)[O-])c(O)c2cccc3c2n1CCC3	0	0	0	0	0	0	-	-
O=C(CSc1ccc(F)cc1)NNC(=O)c1ccccc1Br	0	0	0	0	0	0	-	-
COc1cc(CN2CCN(Cc3ccc4cc(F)ccc4n3)CC2CCO)cc(OC)c1 (centres undefined)	0	0	0	0	0	0	0	0
Cc1cccc(C(=O)N[C@H](C(=O)Nc2cccc(S(=O)(=O)N3CCCC3)c2)C(C)C)c1	0	0	0	0	0	0	0	0
CCOC(=O)c1cnn(-c2cc(C)c3ccccc3n2)c1N	0	0	0	0	+	0	0	0
O=C(Nc1ccc(Cl)cc1)Nc1ccon1	0	0	0	0	0	0	-	-
N#CC(C#N)=C1C=C2C=C(N3CCCCCC3)CCC2CC1 (centres undefined)	0	0	0	0	0	0	-	-
O=C1C(C=NCCCN2CCOCC2)=C(O)c2ccccc21	0	0	0	0	0	0	-	-
COC(=O)c1c(NC(=O)C2(C)Cc3ccccc3C(=O)O2)sc2c1CCCC2 (centres undefined)	0	0	0	0	+	0	0	0
NC(=O)c1ccc(C(F)(F)F)n(Cc2ccc(Cl)cc2)c1=O	0	0	0	0	0	0	-	-
O=C(NC1CCCC1)c1cc2c(=O)n3ccccc3nc2s1	0	0	0	0	0	0	-	-
C[C@@H]1CCCCO[C@@H](CN(C)C(=O)c2ccncc2)[C@@H](C)CN([C@H](C)CO)C(=O)c2cc(N(C)C)ccc2O1	0	0	0	-	0	-	-	-
Cc1ccc(S(=O)(=O)N2CCC(C(=O)Nc3ccccc3N3CCCC3)CC2)c(C)c1	0	0	0	0	0	0	-	-
COc1ccc(OC)c(CN2C(=O)CSCC2(C)C(=O)Nc2c(C)cccc2C)c1 (centres undefined)	-	0	0	-	0	-	-	-
Cc1c(Cc2ccccc2)c(=O)oc2cc(OCC(=O)NCC3CCC(C(=O)O)CC3)ccc12 (centres undefined)	0	0	0	0	0	0	-	-
CCOc1cc(C)c(S(=O)(=O)Nc2ccc(Cl)cn2)cc1C	0	0	0	0	0	0	0	0
Cc1ccc(-n2nnnc2C(=Cc2ccc(N(C)C)cc2)c2nnnn2-c2ccc(C)cc2)cc1	0	0	0	0	+	0	0	0
CCc1nc(SCC(=O)Nc2cc(C)on2)c2c(C)c(C)sc2n1	0	0	0	0	0	0	-	-
O=C(CCSc1nnc2scc(-c3ccccc3)n12)NCc1ccc2c(c1)OCO2	0	0	0	0	0	0	0	0
C=CCn1c(C)cc(-c2csc(NCC)n2)c1C	0	0	0	0	+	0	0	0
